NCF1 inh – blocks human p47phox regulatory protein of NADPH oxidases; P14598; p47phox/p22phox peptide binding, fluorescence polarization, 2 h; inhibition, % at 24.7 µM; 220,000 compounds, 0.53% hits; AID 1274;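 active = inhibition above about 30%, limit read from the data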
RAM inhibit – inhibitors of the yeast RAM network. S. cerevisiae dse1pr::URA3 reporter, 5-FOA growth OD615, 2 d; analog-sensitive cbk1-as2 kinase mutant strain. inhibition, % at 50 µM. 190,000 compounds, 1.8% hits;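 active = inhibition above a set limit, 3 SD over mean compound inhibition, cut at about 8.4% in these data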;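 note: inhibition rescues growth on 5-FOA so higher OD means more RAM inhibition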
Arbovirus anti – blocks arbovirus infection; arbovirus infection cell-based antiviral screen; inhibition, % at 10 µM; 200,000 compounds, 0.37% hits; AID 1251; in the data active = inhibition above about 30%
WT yeast gro inh – growth inhibition of WT yeast, mitochondrial fusion screen; mitochondrial fusion phenotypic screen, WT strain; inhibition, % at 10 µM; 190,000 compounds, 2.1% hits; in the data active = inhibition above about 58%; tested in S. cerevisiae
Hck-Nef inh – human Hck-Nef kinase inhibition; Recombinant Hck-YEEI plus Nef, Z-Lyte FRET kinase assay; inhibition, % at 20 µM; 220,000 compounds, 0.68% hits; P08631;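 active = Hck-Nef kinase inhibition above about 50%, limit read from the data; inactive = inhibition below that limit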
Target sequence (P08631 whole entry, looked up): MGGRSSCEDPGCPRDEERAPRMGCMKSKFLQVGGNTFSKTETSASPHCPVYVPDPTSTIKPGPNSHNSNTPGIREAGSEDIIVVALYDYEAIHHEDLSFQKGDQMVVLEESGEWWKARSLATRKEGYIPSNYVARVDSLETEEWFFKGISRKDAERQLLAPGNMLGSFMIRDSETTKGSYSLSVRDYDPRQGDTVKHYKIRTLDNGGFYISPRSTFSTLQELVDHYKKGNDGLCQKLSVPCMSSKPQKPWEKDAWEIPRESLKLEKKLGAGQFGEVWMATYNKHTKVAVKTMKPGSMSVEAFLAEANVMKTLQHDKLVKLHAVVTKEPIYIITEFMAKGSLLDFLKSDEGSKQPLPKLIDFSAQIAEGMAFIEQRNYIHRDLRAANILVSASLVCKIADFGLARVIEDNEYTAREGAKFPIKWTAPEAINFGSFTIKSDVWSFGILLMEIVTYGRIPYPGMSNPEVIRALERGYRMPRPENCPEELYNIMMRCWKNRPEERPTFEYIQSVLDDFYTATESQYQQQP
Calb biofilm kill – mixture kills Candida albicans biofilm cells | C. albicans biofilm persisters + clotrimazole, fluorescence viability; primary screen in compound mixtures of four per well | inhibition, % at 7.6 µM | 120,000 compounds, 0.02% hits | AID 1242;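 active = inhibition above 30.3% in the primary screen of four-compound pools, then above 30% when the compound was retested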;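 note: compounds exposed to preformed 24 h biofilms for 48 h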
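Test system: C. albicans CAF4-2 wild-type biofilms; buffer or medium: RPMI/MOPS medium, pH 7.0; schedule: 24 h biofilm formation, then 48 h compound exposure, 37 °C; detection: Alamar Blue fluorescence; measure: percent inhibition of biofilm viability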
A number is an active result; . = inactive; / = not tested or not shown. An excerpt weighted towards active compounds, which were near 4.6% of everything screened.

SMILES	NCF1 inh	RAM inhibit	Arbovirus anti	WT yeast gro inh	Hck-Nef inh	Calb biofilm kill
CC1(C)CC2CC(C)(CN2C(=O)c2ccccc2)C1 (stereo not given)	.	.	.	.	.	.
CC(C)=CCN1CCN(Cc2ccc(N3CCNC3=O)cc2)CC1CCO (stereo not given)	.	.	.	.	.	.
O=C(CSc1cccc[n+]1[O-])Nc1cc2c(cc1Cl)C(=O)c1ccccc1C2=O	33	.	.	.	.	.
CCc1nc(SCC(=O)Nc2nccs2)c2oc3ccccc3c2n1	.	.	.	.	.	/
O=C(Oc1ccc2ccccc2c1Br)N1CCCCCC1	.	.	.	71	.	/
N#Cc1nc(COc2ccc(-c3ccccc3)cc2)oc1NCCCN1CCOCC1	.	.	.	77	.	/
Cc1ccc(Cl)cc1N1CCN(CC(=O)NC2CCCc3ccccc32)CC1 (stereo not given)	.	.	.	74	.	.
COc1ccc(C(=O)/C=C(\N)C(F)(F)F)c(O)c1	.	.	.	.	.	/
CCCOc1ccc(-c2csc(N)n2)cc1[N+](=O)[O-]	.	.	.	75.8	.	.
Cc1nnn(C23C[C@@H]4C[C@@H](CC(C(=O)N5CCN(c6ccccc6)CC5)(C4)C2)C3)n1	.	/	/	/	.	.
CC(=O)Oc1cc2oc(=O)cc(C)c2cc1OC(C)=O	.	.	.	.	68.2	/
COc1ccc(Nc2nnc(SCC(=O)Nc3ccc4[nH]c(=O)[nH]c4c3)s2)cc1	/	10	.	.	.	.
COc1ccc(-n2c(O)c(/C=N/n3cnnc3)c3ccccc3c2=O)cc1	.	.	.	.	.	/
C=CCc1c(O)c(CC)cc2c(C)cc(=O)oc12	.	/	/	/	106	.
CN(C)CCCN(C(=O)COc1ccc(Cl)cc1)c1nc2ccc(F)cc2s1	.	.	.	60.7	.	.
CSc1nnc(C)c(/C=C/NOCc2cccc(F)c2)n1	.	.	.	.	.	.
COc1cc(/C=N/NC(=O)CCc2ccccc2)ccc1O	.	.	.	70.2	.	/
Cc1cccc(C)c1NC(=O)Cn1nnnc1N	.	.	.	.	.	.
CN(C)/N=C/c1ccc(P(c2ccc(/C=N/N(C)C)o2)c2ccc(/C=N/N(C)C)o2)o1	.	.	31	.	.	.
C=CCn1c(SCC(=O)NNC(=O)Nc2ccc(C)cc2)nnc1-c1ccccc1	.	/	/	/	.	.
Cc1cc(N2CCOCC2)n2ncc(-c3ccc(Cl)cc3)c2n1	.	/	/	/	.	.
CN(/N=C/c1ccc([N+](=O)[O-])o1)c1ccccc1	.	.	.	.	.	.
Cn1nc(C(F)(F)F)c2cc(C(=O)Nc3ccc(C(F)(F)F)cc3)sc21	.	/	/	/	.	.
Cc1ccccc1NS(=O)(=O)c1ccc(NC(=O)CSCc2ccc(Br)cc2)cc1	.	.	.	66	.	/
COc1cc(OC)cc(C(=O)N[C@H](C(=O)OCC(=O)Nc2ccc(C(C)C)cc2)C(C)C)c1	.	8.5	.	.	.	.
SMILES	NCF1 inh	RAM inhibit	Arbovirus anti	WT yeast gro inh	Hck-Nef inh	Calb biofilm kill
CC(C)(C)c1cc(OC(=O)c2ccccc2F)ccc1O	.	.	.	72	.	.
Cc1nc(Nc2ccc(Cl)cc2Cl)sc1C(=O)Nc1ccccc1	.	.	.	71.0	.	.
CN(C)CCCN1c2ccccc2Sc2ccc(C(F)(F)F)cc21	.	.	.	95	.	.
Cc1sc(N/N=C/c2cccnc2)nc1-c1ccc(Cl)cc1	.	.	.	.	.	/
COc1ccccc1NC(=O)COc1ccccc1	.	.	.	.	.	/
COc1ccc(CC(=O)Nc2ccc(-c3cn4ccc(C)cc4n3)cc2)cc1	.	.	.	.	.	/
COc1ccc(N(C(=O)COc2cccc(C)c2)S(=O)(=O)c2ccc(C)cc2)cc1	.	9.7	.	.	.	.
CC1CN(C(=O)c2cc3cc([N+](=O)[O-])ccc3s2)CC(C)O1 (stereo not given)	.	.	.	.	.	.
CC(C)NS(=O)(=O)c1ccc(NC(=O)C2CC3C=CC2C3)cc1 (stereo not given)	.	.	.	75	.	/
COc1ccc(N=C/C=C2/C=C(c3ccccc3)OC(C)(C)O2)cc1	.	.	.	.	.	.
CCc1c(C)nc(SCC(=O)c2cccs2)c(C#N)c1C	.	.	.	86	.	/
Cc1cccc(OCC(=O)Nc2nc3ccc([N+](=O)[O-])cc3s2)c1C	.	.	.	65	.	/
O=c1c2ccccc2sn1-c1ccc(S(=O)(=O)N2CCCC2)cc1	30.5	.	.	.	.	/
Cc1cc([N+](=O)[O-])nn1CC(=O)Nc1cnc2ccccc2c1	.	.	.	.	.	.
O=C(NCC1CCCO1)C(c1ccc(N2CCOCC2)cc1)N(C(=O)Cn1nnc2ccccc21)c1ccccc1F (stereo not given)	.	.	.	.	.	.
CCCC(O)(CCC)C(=O)NNc1ccc(C)cc1	.	/	/	/	.	.
Cc1cc(N)n(-c2ccc(S(N)(=O)=O)cc2[N+](=O)[O-])n1	.	.	.	.	.	.
COc1ccc(/C=C/C(=O)Nc2cccc(S(=O)(=O)N3CCCC3)c2)cc1OC	.	8.5	.	.	.	.
O=C(C1=C[C@H](c2csc3ccccc23)C[C@H](OCCCCO)O1)N1CCN(Cc2ccccc2)CC1	.	.	.	.	.	.
CCCCCCNC(=O)C(C#N)c1nc2ccccc2nc1N1CCOCC1 (stereo not given)	.	9.7	.	.	.	/
CCNC(=S)N1CCN(c2ccc([N+](=O)[O-])cc2)CC1	.	.	.	.	.	/
Cc1ccc2[nH]c(O)c(N=NC(=O)CCc3ccccc3)c2c1Br	.	.	.	.	.	.
CCCc1nn(C)c(C(=O)Nc2ccc3ccccc3c2)c1Cl	.	11	.	.	.	.
O=C(NCc1ccccc1)C1=C[C@H](c2csc3ccccc23)C[C@H](OCCCCO)O1	.	11	.	.	.	.
CN(C)c1ccnc(-n2cccc2/C=N/OCc2cccc(F)c2)c1C#N	.	.	.	.	.	/
SMILES	NCF1 inh	RAM inhibit	Arbovirus anti	WT yeast gro inh	Hck-Nef inh	Calb biofilm kill
CCOc1cc(C2C3=C(CC(C)(C)CC3=O)OC3=C2C(=O)CC(C)(C)C3)cc([N+](=O)[O-])c1O	.	.	.	.	.	.
O=S(=O)(NCCCN1CCOCC1)c1ccc2ccccc2c1	.	.	.	.	.	.
COc1ccc(-c2csc(Nc3ccccc3)n2)cc1	.	.	.	69	.	.
CCc1ccc(-n2cccc2/C=C2/C(=N)N3C(=NC2=O)SN=C3S(C)(=O)=O)cc1	.	11	.	.	.	.
COc1ccccc1NC(=O)C1=C(C)NC2=C(C(=O)CC(c3ccc(OC)c(OC)c3)C2)C1c1coc2ccccc2c1=O (stereo not given)	.	9.8	.	.	.	.
O=C(c1ccco1)n1nc(-c2ccc(Cl)cc2)nc1NCc1ccco1	.	9.4	.	.	.	/
Cc1ccccc1N1CCN(c2ncnc3scc(-c4cccs4)c23)CC1	.	.	.	64.8	.	/
COC(=O)C(Cc1ccc(OC(=O)c2ccccc2Cl)cc1)N1Cc2ccccc2C1=O (stereo not given)	.	.	.	.	.	/
O=Cc1cccn1-c1ccc(O)cc1	.	.	.	.	.	.
Cc1ccc(C2CC(C(F)(F)F)n3nc(C(=O)NCCN4CCOCC4)cc3N2)cc1 (stereo not given)	.	.	.	.	.	/
COc1cc(C2C3=C(CCCC3=O)Nc3ccc4ncccc4c32)ccc1O (stereo not given)	.	.	.	.	.	.

Assay outcomes as filed in PubChem.
